In data set [1] the target is FAM-labeled 10 base pair RNA hairpin (OH10L). Kind of data set: Equilibrium fluorescent RNA binding assay. To be noted: read-out: Equilibrium RNA binding Kd, OH10L. In a few lines:
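Recombinant hRIG-I was expressed from pET-SUMO in E. coli Rosetta II (DE3) and purified by nickel, heparin and Superdex 200 chromatography. 6-FAM was attached via the amino-modified UUCG tetraloop, with 2 nM hairpin final. Buffer: 25 mM MOPS pH 7.4, 150 mM NaCl, 5 mM DTT, 0.01% Triton X-100. Protein was titrated over 12 points (1.5–1500 nM) and equilibrated 2 h at RT. Polarization was read at ex 485/em 528 (G = 0.87), 2 wells × 3 reads, and fit one-site total binding. Three experiments gave mean and SD.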

In data set [2] the test system is 5΄ppp10L RNA hairpin. Put plainly: NADH coupled ATPase activity assay. Particulars: for K M,RNA / k cat: steady state ATPase activity; for K M,RNA: 5΄ppp10L. The class given is biochemical. Put shortly:
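Coupled NADH assay: 10 nM RIG-I in 25 mM MOPS pH 7.4, 150 mM NaCl, 5 mM DTT with 1 mM NADH, 100 U/ml lactate dehydrogenase, 500 U/ml pyruvate kinase and 2.5 mM PEP. The hairpin was added as a 12-point series (~0.5–500 nM, diluted in MES pH 6.0/EDTA) and incubated ≥2 h at RT. Reactions were started with 5 mM ATP/5 mM MgCl2, and NADH absorbance loss was followed for 10 min. Mean velocities were plotted against RNA concentration.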

Data set [3] relates to 5΄ppp10L hairpin RNA. To be noted: presence of either ATPγS or ADP; ref [22]; cited from earlier work.
Data set [4] is described as follows: MANT-ATP binding by stopped flow fluorescence spectroscopy. Particulars: for Kd: read-out: MANT-ATP binding Kd (calc., koff/kon).
Data set [5] deals with IFN-β/FireflyLuc reporter in HEK 293T cells. Put plainly: IFN-β induction dual luciferase assay. The data set is classed as cell-based. To be noted: for Maximum IFN-β Production, 5΄OH10L: HEK 293T cells challenged with 5΄OH10L; for Maximum IFN-β Production, 5΄ppp10L: HEK 293T cells challenged with 5΄ppp10L; for Maximum IFN-β Production, PIC: HEK 293T cells challenged with poly(I:C); for Maximum IFN-β Production, Mock: HEK 293T cells, mock challenge (no exogenous RNA).

In data set [6] the test system is 5΄ppp10L hairpin RNA. Put plainly: RNA dissociation rate constant measurements. The data set is classed as binding. Put shortly: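 RIG-I was pre-incubated equimolar with Cy3-labeled hairpin for 2–6 h at RT, then rapidly mixed with 100-fold excess unlabeled hairpin trap (2000 points). Nucleotide (3 mM ATPγS or ADP) plus MgCl2 was included with the trap. Excitation was 515 nm with emission ≥570 nm. 4–6 averaged traces were fit double-exponential for amplitudes and k1/k2.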

Where [7] appears, read: from 5΄ppp10L, nucleotide: ATPγS (3 mM).
Where [8] appears, read: from 5΄ppp10L, nucleotide: None.
The mark [9] stands for this setting: from 5΄ppp10L, nucleotide: ADP (3 mM).

Positions count from the first letter of the chain named. Names and notes keep the numbering of the source. Like-named read-outs stand apart in the source and are kept apart here.

B1: WT RIG-I: Wild-type human RIG-I (hRIG-I), innate immune receptor and RNA-stimulated ATPase, recombinant or expressed from pUNO-hRIG-I (protein, UniProt O95786 1-925, looked up)
Antiviral innate immune …: MTTEQRRSLQAFQDYIRKTLDPTYILSYMAPWFREEEVQYIQAEKNNKGPMEAATLFLKFLLELQEEGWFRGFLDALDHAGYSGLYEAIESWDFKKIEKLEEYRLLLKRLQPEFKTRIIPTDIISDLSECLINQECEEILQICSTKGMMAGAEKLVECLLRSDKENWPKTLKLALEKERNKFSELWIVEKGIKDVETEDLEDKMETSDIQIFYQEDPECQNLSENSCPPSEVSDTNLYSPFKPRNYQLELALPAMKGKNTIICAPTGCGKTFVSLLICEHHLKKFPQGQKGKVVFFANQIPVYEQQKSVFSKYFERHGYRVTGISGATAENVPVEQIVENNDIIILTPQILVNNLKKGTIPSLSIFTLMIFDECHNTSKQHPYNMIMFNYLDQKLGGSSGPLPQVIGLTASVGVGDAKNTDEALDYICKLCASLDASVIATVKHNLEELEQVVYKPQKFFRKVESRISDKFKYIIAQLMRDTESLAKRICKDLENLSQIQNREFGTQKYEQWIVTVQKACMVFQMPDKDEESRICKALFLYTSHLRKYNDALIISEHARMKDALDYLKDFFSNVRAAGFDEIEQDLTQRFEEKLQELESVSRDPSNENPKLEDLCFILQEEYHLNPETITILFVKTRALVDALKNWIEGNPKLSFLKPGILTGRGKTNQNTGMTLPAQKCILDAFKASGDHNILIATSVADEGIDIAQCNLVILYEYVGNVIKMIQTRGRGRARGSKCFLLTSNAGVIEKEQINMYKEKMMNDSILRLQTWDEAVFREKILHIQTHEKFIRDSQEKPKPVPDKENKKLLCRKCKALACYTADVRVIEECHYTVLGDAFKECFVSRPHPKPKQFSSFEKRAKIFCARQNCSHDWGIHVKYKTFEIPVIKIESFVVEDIATGVQTLYSKWKDFHFEKIPFDPAEMSK
For the molecule B1, in data set [1], the Kd is 0.017 ± 0.001 µM. Besides, the “K M,RNA” value in data set [2] is 10.0 ± 1.0 nM. Besides, in data set [2] (stimulated by 5΄ppp10L), the k cat is given as 18.2 ± 0.3 ATP/RIG-I•s and the “kcat (RNA-stimulated ATPase activity)” value was found to be 18.2 s⁻¹. In addition, the “increase in the rate of dissociation from 5΄ppp10L” value in data set [3] is recorded as 5 fold. Further, in data set [4] (protein bound to OH10L), the Kd was 136 ± 6 µM. Further, in data set [5], the “Maximum IFN-β Production, 5΄OH10L” value came to 3.8 ± 0.3 Firefly Luc/Renilla Luc; the “Maximum IFN-β Production, 5΄ppp10L” value is given as 20.1 ± 1.7 Firefly Luc/Renilla Luc; the “Maximum IFN-β Production, PIC” value stood at 59.2 ± 15 Firefly Luc/Renilla Luc; the “Maximum IFN-β Production, Mock” value stood at 0.99 ± 0.4 Firefly Luc/Renilla Luc.

B2: S411L: RIG-I Motif III variant, serine 411 mutated to leucine, annotated in tumor samples (protein, UniProt O95786 1-925, looked up, variant S411L)
Antiviral innate immune …: B1 Antiviral innate immune … with S411L
Take B2: the Kd in data set [1] was determined as 0.041 ± 0.0018 µM. Further, in data set [2], the “K M,RNA” value is recorded as “Inactive”. Moreover, the k cat entry in data set [2] (stimulated by 5΄ppp10L) was “Inactive”. The Kd in data set [4] (protein bound to 5΄ppp10L) is 110 ± 8 µM. Besides, the “stimulation of koff^RNA by ATPγS” value in data set [6] (from 5΄ppp10L) is reported as 7.8 fold. Besides, in data set [6] (setting [7]), the “Amplitude of k 1” value turned out to be 81%, the “Amplitude of k 2” value came to 19%, the “k 1 (RNA dissociation rate constant)” value is 210 ± 1 × 10^−3 s^−1 and the “k 2 (RNA dissociation rate constant)” value is 10 ± 0.1 × 10^−3 s^−1. In addition, in data set [6] (setting [8]), the “Amplitude of k 1” value stood at 52%, the “Amplitude of k 2” value is listed as 48%, the “k 1 (RNA dissociation rate constant)” value is recorded as 27 ± 0.2 × 10^−3 s^−1 and the “k 2 (RNA dissociation rate constant)” value is 2 ± 0.04 × 10^−3 s^−1. The “loss in IFN-β activation relative to WT” value in data set [5] (HEK 293T cells challenged by 5΄ppp10L) worked out at 3 fold. The “loss in IFN-β activation relative to WT” value in data set [5] (HEK 293T cells challenged by poly I:C) is 31 fold. In data set [5], the “Maximum IFN-β Production, 5΄ppp10L” value is given as 7.8 ± 1.5 Firefly Luc/Renilla Luc; the “Maximum IFN-β Production, PIC” value was determined as 1.8 ± 0.4 Firefly Luc/Renilla Luc; the “Maximum IFN-β Production, Mock” value is given as 0.2 ± 0.01 Firefly Luc/Renilla Luc.

B3: S411A: RIG-I variant with mutation S411A within conserved helicase Motif III; constitutively signaling (protein, UniProt O95786 1-925, looked up, variant S411A)
Antiviral innate immune …: B1 Antiviral innate immune … with S411A
B3: the Kd in data set [1] was determined as 0.023 ± 0.0018 µM. For the same molecule, the “K M,RNA” value in data set [2] turned out to be 5.0 ± 1 nM. This molecule also showed a k cat in data set [2] (stimulated by 5΄ppp10L) of 5.1 ± 0.4 ATP/RIG-I•s. For the same molecule, in data set [4] (protein bound to OH10L), the “greater affinity for MANT-ATP relative to WT” value is recorded as 2 fold and the Kd is 75 ± 5 µM. Further, in data set [4] (protein bound to 5΄ppp10L), the Kd was 82 ± 6 µM. Further, in data set [6] (setting [9]), the “Amplitude of k 1” value is on record as 62%, the “Amplitude of k 2” value was found to be 38%, the “k 1 (RNA dissociation rate constant)” value is reported as 70 ± 0.9 × 10^−3 s^−1 and the “k 2 (RNA dissociation rate constant)” value is listed as 6 ± 0.1 × 10^−3 s^−1. In data set [6] (setting [7]), the “Amplitude of k 1” value worked out at 42%, the “Amplitude of k 2” value is recorded as 58%, the “k 1 (RNA dissociation rate constant)” value was 68 ± 0.9 × 10^−3 s^−1 and the “k 2 (RNA dissociation rate constant)” value is 2 ± 0.04 × 10^−3 s^−1. In data set [6] (setting [8]), the “Amplitude of k 1” value came out at 52%, the “Amplitude of k 2” value is listed as 48%, the “k 1 (RNA dissociation rate constant)” value is listed as 45 ± 0.2 × 10^−3 s^−1 and the “k 2 (RNA dissociation rate constant)” value is recorded as 4 ± 0.1 × 10^−3 s^−1. The “effect of nucleotide on the rate of dissociation from 5΄ppp10L” value in data set [6] (saturating nucleotide (ATPγS, ADP)) was “did not significantly change”. Besides, in data set [5], the “Maximum IFN-β Production, 5΄OH10L” value came to 19.5 ± 3.8 Firefly Luc/Renilla Luc; the “Maximum IFN-β Production, 5΄ppp10L” value is 56.6 ± 10.8 Firefly Luc/Renilla Luc; the “Maximum IFN-β Production, PIC” value worked out at 209.8 ± 17 Firefly Luc/Renilla Luc; the “Maximum IFN-β Production, Mock” value is reported as 3.5 ± 0.5 Firefly Luc/Renilla Luc.

(Values after paper PMC5388420 (Nucleic Acids Research, 2016).)
